Consider 14 compounds from ChEMBL document CHEMBL1132938, “Novel synthetic oleanane and ursane triterpenoids with various enone functionalities in ring A as inhibitors of nitric oxide production in mouse macrophages” (J Med Chem, 2000).

What all share (type): functional
The species named for assay [1] is Mus musculus. Briefly: 50 percent inhibitory concentration of compound to inhibit nitric oxide production induced by IFN-gamma in mouse macrophages. In a few lines: (§1)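 Peritoneal macrophages from female CD-1 mice (5-10 weeks old) were harvested 4 days after ip injection of 2 mL 4% thioglycollate. Cells were seeded at 2×10^5/well and incubated 48 h with 20 ng/mL recombinant mouse IFN-γ, with or without compound (DMSO, final ≤0.1%). Compounds were tested over 0.1 pM–1 μM (10-fold) or 0.01–40 μM (4-fold). Nitrite in the supernatant was measured by Griess reagent at 550 nm against a sodium nitrite standard, in triplicate. Values are the average of two experiments.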

The species named for assay [2] is Mus musculus. Briefly: 50 percent inhibitory concentration of compound to inhibit nitric oxide production induced by IFN-gamma in mouse macrophages (Toxic above 1 uM). In short, it runs like this: as §1
Assay [3] is filed under the species Mus musculus. Briefly: 50 percent inhibitory concentration of compound to inhibit nitric oxide production induced by IFN-gamma in mouse macrophages (Not active below 1 uM). In a few lines: as §1
The species named for assay [4] is Mus musculus. Briefly: (§2) Percent inhibition of nitric oxide production induced by IFN-uM concentration. Set-up: concentration or dose not given beside the values.
Assay [5] is filed under the species Mus musculus. Put plainly: 50 percent inhibitory concentration of compound to inhibit nitric oxide production induced by IFN-gamma in mouse macrophages (Toxic above 10 uM). In short, it runs like this:
as §1

The species entered for assay [6] is Mus musculus. Put plainly: 50 percent inhibitory concentration of compound to inhibit nitric oxide production induced by IFN-gamma in mouse macrophages (Not active below 10 uM). In a few lines: as §1
For assay [7], the species on record is Mus musculus. The description is as §2.
The species named for assay [8] is Mus musculus. Put plainly: 50 percent inhibitory concentration of compound to inhibit nitric oxide production induced by IFN-uM). In short, it runs like this:
as §1

SMILES strings stand for the structures. pIC50: −log10 of the molar value.

For orientation: pIC50 means the negative decadic logarithm of the IC50, by convention in mol/L. In the assay listed under Mus musculus [1], `COC(=O)[C@]12CCC(C)(C)CC1C1=CC[C@@H]3[C@@]4(C)C=CC(=O)C=C4CC[C@@]3(C)[C@]1(C)CC2` (stereo not given in full) gave a pIC50 of less than 4.40.
As for `CC1(C)CC[C@]2(C(=O)O)CC[C@]3(C)C(=CC[C@@H]4[C@@]5(C)C=C(C=O)C(=O)C(C)(C)[C@@H]5CC[C@]43C)C2C1` (stereo not given in full), the IC50 result in the assay filed under Mus musculus [2] and in the assay filed under Mus musculus [3] was “Not active below 1 uM” in each case.
What is called Inhibition is the drop in the measured response relative to a control, in per cent. `COC(=O)C12CCC(C)(C)CC1C1=CC[C@@H]3[C@@]4(C)C=CC(=O)C(C)(C)[C@@H]4CC[C@@]3(C)[C@]1(C)CC2` (stereo not given in full) gave a pIC50 in the assay listed under Mus musculus [1] of 4.51. Besides, the Inhibition in the assay filed under Mus musculus [4] amounted to 19%.
In the case of `COC(=O)[C@]12CC[C@@H](C)[C@H](C)C1C1=CC[C@@H]3[C@@]4(C)C=C(C#N)C(=O)C(C)(C)[C@@H]4CC[C@@]3(C)[C@]1(C)CC2` (stereo not given in full), in the assay listed under Mus musculus [1], the pIC50 was 5.29.
On the same count and under the same terms, the same measure for `C[C@@H]1CC[C@]2(C(=O)O)CC[C@]3(C)C(=CC[C@@H]4[C@@]5(C)C=C(C#N)C(=O)C(C)(C)[C@@H]5CC[C@]43C)C2[C@H]1C` (stereo not given in full): 5.21.
`C[C@@H]1CC[C@]2(C(=O)O)CC[C@]3(C)C(=CC[C@@H]4[C@@]5(C)C=CC(=O)C(C)(C)[C@@H]5CC[C@]43C)C2[C@H]1C` (stereo not given in full) had a pIC50 in the assay filed under Mus musculus [1] of 4.89. Further, the Inhibition in the assay filed under Mus musculus [4] is recorded as 41%.
`C[C@@H]1CCC2(C(=O)O)CC[C@]3(C)C(=CC[C@@H]4[C@@]5(C)CC[C@H](O)C(C)(C)[C@@H]5CC[C@]43C)C2[C@H]1C` (stereo not given in full): the IC50 entry in the assay filed under Mus musculus [5] and in the assay filed under Mus musculus [6] was “Not active below 10 uM” throughout. The same compound came in with an Inhibition in the assay listed under Mus musculus [4] of 0%.
`CC(=O)OC[C@]12CCC(C)(C)CC1C(=O)[C@](C)([C@]1(C)CC[C@H]3C(C)(C)[C@@H](OC(C)=O)CC[C@]3(C)[C@H]1CC=O)CC2` (stereo not given in full) gave an Inhibition in the assay filed under Mus musculus [7] of 52%.
With `C=C(C)[C@@H]1CC[C@]2(C)[C@H](CC=C3C4CC(C)(C)CC[C@]4(C(=O)O)CC[C@]32C)[C@@]1(C)CCC#N` (stereo not given in full), the Inhibition in the assay listed under Mus musculus [4] is 33%.
On to `CC1(C)CC[C@]2(C(=O)O)CC[C@]3(C)C(=CC[C@@H]4[C@@]5(C)C=CC(=O)C=C5CC[C@]43C)C2C1` (stereo not given in full), for which the pIC50 in the assay filed under Mus musculus [1] was 4.89.
Consider `COC(=O)C12CCC(C)(C)CC1C1=CC[C@@H]3[C@@]4(C)CCC(=O)NC(C)(C)[C@@H]4CC[C@@]3(C)[C@]1(C)CC2` (stereo not given in full), for which, in the assay listed under Mus musculus [4], the Inhibition came to 0%.
On to `C[C@@H]1CCC2(CO)CC[C@]3(C)C(=CC[C@@H]4[C@@]5(C)CC[C@H](O)C(C)(C)[C@@H]5CC[C@]43C)C2[C@H]1C` (stereo not given in full), for which, in the assay listed under Mus musculus [4], the Inhibition is 8%.
`COC(=O)[C@]12CCC(C)(C)CC1C1=CC[C@@H]3[C@@]4(C)C=C(C=O)C(=O)C(C)(C)[C@@H]4CC[C@@]3(C)[C@]1(C)CC2` (stereo not given in full): the IC50 entry in the assay filed under Mus musculus [3] and in the assay listed under Mus musculus [8] was “Not active below 1 uM” each time.
The compound `COC(=O)C12CCC(C)(C)CC1[C@H]1[C@H](O)C[C@@H]3[C@@]4(C)CC[C@H](OC(C)=O)C(C)(C)[C@@H]4CC[C@@]3(C)[C@]1(C)CC2` (stereo not given in full) gave an Inhibition in the assay filed under Mus musculus [4] of 0%.
